According to ChEMBL document CHEMBL4706544, “Discovery of 2-oxy-2-phenylacetic acid substituted naphthalene sulfonamide derivatives as potent KEAP1-NRF2 protein-protein interaction inhibitors for inflammatory conditions” (Eur J Med Chem, 2020):
The source made the active and inactive calls. The rule behind the calls is not given here.

Key:
Keap1/Nrf2 = Keap1/Nrf2 (Homo sapiens, UniProt Q14145)
RAW264.7 [1] = experiment: Antioxidant activity in mouse RAW264.7 cells assessed as inhibition of LPS-induced ROS generation at 10 uM measured after 12 hrs by CH2DCF-DA staining based fluorescence microscopic analysis; format: functional, cell-based
How it was run: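 RAW 264.7 cells were pretreated with LPS 1 µg/mL for 6 h, then given compound for 12 h. Cells were washed with PBS and stained with 10 µM c-H2DCF-DA for 20 min at 37 °C in the dark. ROS was imaged by live-cell fluorescence microscopy and quantified as mean fluorescence intensity. n = 3 independent observations, mean ± SEM.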

RAW264.7 [2] = experiment: Antioxidant activity in LPS-induced mouse RAW264.7 cells assessed as restoration of SOD activity at 10 uM […]; format: functional, cell-based
RAW264.7 [3] = experiment: Antioxidant activity in LPS-induced mouse RAW264.7 cells assessed as restoration of GSH-Px activity at 10 uM measured after 12 hrs; format: functional, cell-based
How it was run: (§1)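 RAW 264.7 cells were pretreated with LPS 1 µg/mL for 6 h, then exposed to compound (1 or 10 µM) for a further 12 h. SOD activity (WST-8 kit), GSH-Px activity, MPO activity and the GSH/GSSG ratio were measured with commercial kits per the manufacturer's protocols. Data are mean ± SEM, n = 3 independent observations, one-way ANOVA.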

RAW264.7 [4] = experiment: Antioxidant activity in LPS-induced mouse RAW264.7 cells assessed as restoration of GSH to GSSG ratio at 10 uM measured after 12 hrs; format: functional, cell-based
How it was run: as §1

RAW264.7 [5] = experiment: Antioxidant activity in mouse RAW264.7 cells assessed as reversal in LPS-induced increase of MPO activity measured after 12 hrs; format: functional, cell-based
How it was run: as §1

[6] = Half life in CD-1 rat liver microsomes preincubated for 5 mins followed by NADPH addition and measured after 45 mins by LC-MS/MS analysis; format: ADME, Microsome; details: time 50 min
How it was run: (§2)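 CD-1 male rat liver microsomes in PBS were shaken 10 min at 37 °C, then DMSO compound solution (0.1 mM) was added. Plates were preincubated 5 min at 37 °C before NADPH was added to start the reaction; the 0-min samples were quenched with acetonitrile first. Ice-cold acetonitrile stopped reactions at 5, 15, 30 and 45 min. Clozapine was the reference; supernatants were analysed by LC-MS/MS.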

[7] = Intrinsic clearance in CD-1 rat liver microsomes preincubated for 5 mins followed by NADPH addition and measured after 45 mins by LC-MS/MS analysis; format: ADME, Microsome; details: time 50 min
How it was run: as §2

[8] = Hepatic clearance in CD-1 rat liver microsomes preincubated for 5 mins followed by NADPH addition and measured after 45 mins by LC-MS/MS analysis; format: ADME, Microsome
How it was run: as §2

Cytochrome P450 1A2 = molecular target: T1, Cytochrome P450 1A2 (Homo sapiens, UniProt P05177); experiment: Inhibition of CYP1A2 in human liver microsomes preincubated for 10 mins followed by NADPH addition by LC-MS/MS analysis; format: ADME
T1 sequence (P05177 whole entry): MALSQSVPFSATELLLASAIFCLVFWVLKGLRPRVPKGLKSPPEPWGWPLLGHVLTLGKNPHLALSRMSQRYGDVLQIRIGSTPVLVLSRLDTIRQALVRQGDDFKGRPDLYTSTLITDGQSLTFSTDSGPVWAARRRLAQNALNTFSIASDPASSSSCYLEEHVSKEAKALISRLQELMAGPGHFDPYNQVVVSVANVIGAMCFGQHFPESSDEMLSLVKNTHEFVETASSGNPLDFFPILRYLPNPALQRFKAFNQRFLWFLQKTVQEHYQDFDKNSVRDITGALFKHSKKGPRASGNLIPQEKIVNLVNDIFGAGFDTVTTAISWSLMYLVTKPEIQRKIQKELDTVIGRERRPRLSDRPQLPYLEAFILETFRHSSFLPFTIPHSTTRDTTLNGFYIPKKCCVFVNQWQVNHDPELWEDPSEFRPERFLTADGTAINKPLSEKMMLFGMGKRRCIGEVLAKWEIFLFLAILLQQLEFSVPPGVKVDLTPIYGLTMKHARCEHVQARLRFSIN

Cytochrome P450 2C9 = Cytochrome P450 2C9 (Homo sapiens, UniProt P11712); experiment: Inhibition of CYP2C9 in human liver microsomes preincubated for 10 mins followed by NADPH addition by LC-MS/MS analysis; format: ADME
Cytochrome P450 2C19 = Cytochrome P450 2C19 (Homo sapiens, UniProt P33261); experiment: Inhibition of CYP2C19 in human liver microsomes preincubated for 10 mins followed by NADPH addition by LC-MS/MS analysis; format: ADME
Cytochrome P450 2D6 = Cytochrome P450 2D6 (Homo sapiens, UniProt P10635); experiment: Inhibition of CYP2D6 in human liver microsomes preincubated for 10 mins followed by NADPH addition by LC-MS/MS analysis; format: ADME
Cytochrome P450 3A4 = Cytochrome P450 3A4 (Homo sapiens, UniProt P08684); experiment: Inhibition of CYP3A4 in human liver microsomes preincubated for 10 mins followed by NADPH addition by LC-MS/MS analysis; format: ADME
[9] = AUC (0 to t) in Sprague-Dawley rat at 1 mg/kg, iv by LC-MS/MS analysis; format: ADME, organism-based; details: in vivo
[10] = AUC (0 to infinity) in Sprague-Dawley rat at 1 mg/kg, iv by LC-MS/MS analysis; format: ADME, organism-based; design: dose 1 mg/kg, route intravenous, time infinity; details: in vivo
[11] = Half life in Sprague-Dawley rat at 1 mg/kg, iv by LC-MS/MS analysis; format: ADME, organism-based; details: in vivo
How it was run: (§3)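 Six male SD rats (180–220 g) received 1 mg/kg IV in normal saline with cosolvent. Plasma was obtained by centrifugation at 4 °C and 2000 rpm for 10 min, stored near −80 °C, and analysed by LC-MS/MS.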

[12] = Cmax in Sprague-Dawley rat at 1 mg/kg, iv by LC-MS/MS analysis; format: ADME, organism-based; design: route intravenous, dose 1 mg/kg; details: in vivo
How it was run: as §3

[13] = Apparent volume of distribution during terminal phase in Sprague-Dawley rat at 1 mg/kg, iv by LC-MS/MS analysis; format: ADME, organism-based; details: in vivo
How it was run: as §3

Mus musculus [14] = experiment: Antiinflammatory activity in ip dosed LPS-induced C57BL/6 mouse model assessed as reduction in IFNgamma production treated for 3 days measured 24 hrs post last dose by ELISA; format: functional, organism-based; details: time 4.0 day
How it was run: (§4)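 Female C57BL/6 mice (20 ± 2 g) got LPS 300 µg/kg IP, then 4 h later IP test compound (500 µL) daily for 3 days. Groups were saline control (n=3), LPS (n=8), LPS + 10 or 40 mg/kg (n=8 each) and LPS + dexamethasone 10 mg/kg IP (n=8). Sera were taken 24 h after the last dose, and IFN-γ, IL-1β, IL-6 and TNF-α were measured by ELISA kits.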

Mus musculus [15] = experiment: Antiinflammatory activity in ip dosed LPS-induced C57BL/6 mouse model assessed as reduction in IL1beta production treated for 3 days measured 24 hrs post last dose by ELISA; format: functional, organism-based; details: time 4.0 day
How it was run: as §4

Mus musculus [16] = experiment: Antiinflammatory activity in ip dosed LPS-induced C57BL/6 mouse model assessed as reduction in IL6 production treated for 3 days measured 24 hrs post last dose by ELISA; format: functional, organism-based; details: time 4.0 day
How it was run: as §4

Mus musculus [17] = experiment: Antiinflammatory activity in ip dosed LPS-induced C57BL/6 mouse model assessed as reduction in TNFalpha production treated for 3 days measured 24 hrs post last dose by ELISA; format: functional, organism-based; details: time 4.0 day
How it was run: as §4

Mus musculus [18] = experiment: Antiinflammatory activity in LPS-induced C57BL/6 mouse model assessed as reduction in IFNgamma production at 10 mg/kg, ip treated for 3 days measured 24 hrs post last dose by ELISA; format: functional, organism-based; details: time 4.0 day
How it was run: as §4

Mus musculus [19] = experiment: Antiinflammatory activity in LPS-induced C57BL/6 mouse model assessed as reduction in IL1beta production at 10 mg/kg, ip treated for 3 days measured 24 hrs post last dose by ELISA; format: functional, organism-based; details: time 4.0 day
How it was run: as §4

Mus musculus [20] = experiment: Antiinflammatory activity in LPS-induced C57BL/6 mouse model assessed as reduction in IL6 production at 10 mg/kg, ip treated for 3 days measured 24 hrs post last dose by ELISA; format: functional, organism-based; details: time 4.0 day
How it was run: as §4

Mus musculus [21] = experiment: Antiinflammatory activity in LPS-induced C57BL/6 mouse model assessed as reduction in TNFalpha production at 10 mg/kg, ip treated for 3 days measured 24 hrs post last dose by ELISA; format: functional, organism-based; details: time 4.0 day
How it was run: as §4

Keap1/Nrf2, sequence (Q16236 whole entry): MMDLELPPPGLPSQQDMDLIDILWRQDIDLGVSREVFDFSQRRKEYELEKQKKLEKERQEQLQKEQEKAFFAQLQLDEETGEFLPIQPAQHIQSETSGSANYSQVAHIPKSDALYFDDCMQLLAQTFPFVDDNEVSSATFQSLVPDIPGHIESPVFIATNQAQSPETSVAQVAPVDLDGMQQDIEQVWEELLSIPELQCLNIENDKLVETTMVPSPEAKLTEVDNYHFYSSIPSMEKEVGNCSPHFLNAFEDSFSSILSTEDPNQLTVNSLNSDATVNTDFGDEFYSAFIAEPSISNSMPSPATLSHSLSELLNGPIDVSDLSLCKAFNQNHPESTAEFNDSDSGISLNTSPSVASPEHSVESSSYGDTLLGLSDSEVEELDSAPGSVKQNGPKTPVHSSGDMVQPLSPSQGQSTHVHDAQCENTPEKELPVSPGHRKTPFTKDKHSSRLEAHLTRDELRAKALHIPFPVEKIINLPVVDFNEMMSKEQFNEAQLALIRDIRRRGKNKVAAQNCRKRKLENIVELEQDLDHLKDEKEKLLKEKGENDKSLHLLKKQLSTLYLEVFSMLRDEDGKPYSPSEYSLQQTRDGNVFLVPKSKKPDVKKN
Keap1/Nrf2, sequence (Q14145 whole entry): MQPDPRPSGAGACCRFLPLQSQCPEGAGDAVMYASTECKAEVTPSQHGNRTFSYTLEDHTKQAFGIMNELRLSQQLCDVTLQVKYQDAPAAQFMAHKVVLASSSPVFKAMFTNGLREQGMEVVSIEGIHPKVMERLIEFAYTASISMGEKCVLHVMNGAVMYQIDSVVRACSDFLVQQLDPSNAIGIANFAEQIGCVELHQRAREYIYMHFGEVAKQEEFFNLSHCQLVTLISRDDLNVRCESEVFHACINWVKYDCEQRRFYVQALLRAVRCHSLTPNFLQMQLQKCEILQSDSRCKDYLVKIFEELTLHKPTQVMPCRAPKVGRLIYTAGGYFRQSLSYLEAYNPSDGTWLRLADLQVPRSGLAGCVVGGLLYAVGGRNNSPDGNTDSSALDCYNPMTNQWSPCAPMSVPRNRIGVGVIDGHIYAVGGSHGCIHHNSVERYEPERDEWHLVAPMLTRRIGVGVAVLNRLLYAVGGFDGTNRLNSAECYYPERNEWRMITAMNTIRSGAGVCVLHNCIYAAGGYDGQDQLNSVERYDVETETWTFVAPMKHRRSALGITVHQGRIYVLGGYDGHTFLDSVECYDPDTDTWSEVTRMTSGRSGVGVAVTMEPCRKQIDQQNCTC
Cytochrome P450 3A4, sequence (P08684 whole entry): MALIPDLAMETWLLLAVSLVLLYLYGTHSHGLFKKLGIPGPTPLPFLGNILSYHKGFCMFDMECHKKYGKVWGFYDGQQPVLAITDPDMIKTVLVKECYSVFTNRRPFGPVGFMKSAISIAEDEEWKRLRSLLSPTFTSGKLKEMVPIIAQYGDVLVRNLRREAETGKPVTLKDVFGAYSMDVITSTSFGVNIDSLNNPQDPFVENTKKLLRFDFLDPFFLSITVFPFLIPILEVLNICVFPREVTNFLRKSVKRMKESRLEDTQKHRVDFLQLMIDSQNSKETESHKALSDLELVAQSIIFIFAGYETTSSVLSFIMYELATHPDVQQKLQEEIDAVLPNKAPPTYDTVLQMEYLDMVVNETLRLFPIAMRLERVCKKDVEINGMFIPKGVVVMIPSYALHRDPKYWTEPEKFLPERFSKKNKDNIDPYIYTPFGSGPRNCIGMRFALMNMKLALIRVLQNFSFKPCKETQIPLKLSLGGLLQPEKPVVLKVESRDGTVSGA
Cytochrome P450 2C19, sequence (P33261 whole entry): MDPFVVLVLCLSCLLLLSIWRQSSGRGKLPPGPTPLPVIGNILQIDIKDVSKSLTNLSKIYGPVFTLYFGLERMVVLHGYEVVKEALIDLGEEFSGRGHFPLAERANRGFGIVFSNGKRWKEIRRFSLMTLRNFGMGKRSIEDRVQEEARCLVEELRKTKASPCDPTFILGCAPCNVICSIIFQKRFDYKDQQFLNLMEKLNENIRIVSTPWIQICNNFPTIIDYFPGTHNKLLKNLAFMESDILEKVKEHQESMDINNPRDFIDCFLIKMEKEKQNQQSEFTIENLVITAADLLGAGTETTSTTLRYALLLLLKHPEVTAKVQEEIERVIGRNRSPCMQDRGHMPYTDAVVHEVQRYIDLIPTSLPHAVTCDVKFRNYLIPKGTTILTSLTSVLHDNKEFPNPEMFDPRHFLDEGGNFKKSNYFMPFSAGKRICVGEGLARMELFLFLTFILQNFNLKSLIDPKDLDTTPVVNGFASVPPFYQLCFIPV
Cytochrome P450 2C9, sequence (P11712 whole entry): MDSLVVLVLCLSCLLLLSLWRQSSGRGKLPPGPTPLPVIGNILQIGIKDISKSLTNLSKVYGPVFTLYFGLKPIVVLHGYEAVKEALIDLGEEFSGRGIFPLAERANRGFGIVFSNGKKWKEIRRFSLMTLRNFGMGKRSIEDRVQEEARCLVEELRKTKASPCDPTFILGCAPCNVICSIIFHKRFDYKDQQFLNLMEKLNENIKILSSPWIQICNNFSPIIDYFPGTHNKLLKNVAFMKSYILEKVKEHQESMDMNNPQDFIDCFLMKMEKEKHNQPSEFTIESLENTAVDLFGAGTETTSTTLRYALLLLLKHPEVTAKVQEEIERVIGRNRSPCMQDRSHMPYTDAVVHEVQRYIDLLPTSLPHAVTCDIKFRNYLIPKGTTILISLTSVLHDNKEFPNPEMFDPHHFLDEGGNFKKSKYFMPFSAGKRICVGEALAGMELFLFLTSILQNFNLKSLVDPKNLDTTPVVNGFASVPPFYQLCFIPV
Cytochrome P450 2D6, sequence (P10635 whole entry): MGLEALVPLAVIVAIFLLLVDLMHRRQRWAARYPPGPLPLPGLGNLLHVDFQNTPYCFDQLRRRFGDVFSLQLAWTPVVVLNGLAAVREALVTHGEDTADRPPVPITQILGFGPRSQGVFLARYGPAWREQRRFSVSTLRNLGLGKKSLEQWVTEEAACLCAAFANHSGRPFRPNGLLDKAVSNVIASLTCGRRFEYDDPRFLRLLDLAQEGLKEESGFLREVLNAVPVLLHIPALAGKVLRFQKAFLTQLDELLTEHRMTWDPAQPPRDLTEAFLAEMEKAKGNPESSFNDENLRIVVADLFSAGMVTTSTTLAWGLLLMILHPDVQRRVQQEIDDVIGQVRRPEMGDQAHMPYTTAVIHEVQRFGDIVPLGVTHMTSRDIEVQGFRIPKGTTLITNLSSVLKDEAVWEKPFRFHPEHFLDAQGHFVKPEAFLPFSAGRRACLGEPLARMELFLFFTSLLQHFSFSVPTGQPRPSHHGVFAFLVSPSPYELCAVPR

Cc1cc(C)c(S(=O)(=O)N(CC(=O)O)c2ccc(OC(C(=O)O)c3ccc(F)cc3)c3ccccc23)c(C)c1 (configuration not stated)
IC50 (Keap1/Nrf2): 170 nM

Cc1cc(C)c(S(=O)(=O)N(CC(=O)O)c2ccc(OC(C(=O)O)c3ccc(O)cc3)c3ccccc23)c(C)c1 (configuration not stated)
IC50 (Keap1/Nrf2): 160 nM

Cc1cc(C)c(S(=O)(=O)N(CC(=O)O)c2ccc(OC(C(=O)O)c3ccc(OC(C)C)cc3)c3ccccc23)c(C)c1 (configuration not stated)
IC50 (Keap1/Nrf2): 500 nM

O=C(O)CN(c1ccc(OC(C(=O)O)c2ccccc2)c2ccccc12)S(=O)(=O)c1ccc(Cl)cc1 (configuration not stated)
IC50 (Keap1/Nrf2): 7640 nM

Cc1cc(C)c(S(=O)(=O)N(CC(=O)O)c2ccc(OC(C(=O)O)c3ccc(Br)cc3)c3ccccc23)c(C)c1 (configuration not stated)
IC50 (Keap1/Nrf2): 430 nM

Cc1cc(C)c(S(=O)(=O)N(CC(=O)O)c2ccc(OC(C(=O)O)c3ccc(C(C)(C)C)cc3)c3ccccc23)c(C)c1 (configuration not stated)
IC50 (Keap1/Nrf2): 19000 nM

Cc1cc(C)c(S(=O)(=O)N(CC(=O)O)c2ccc(OC(C(=O)O)c3ccc(Cl)cc3)c3ccccc23)c(C)c1 (configuration not stated)
IC50 (Keap1/Nrf2): 190 nM

CC(=O)Nc1ccc(C(Oc2ccc(N(CC(=O)O)S(=O)(=O)c3c(C)cc(C)cc3C)c3ccccc23)C(=O)O)cc1 (configuration not stated)
IC50 (Keap1/Nrf2): 980 nM

NC(=O)c1ccc(S(=O)(=O)N(CC(=O)O)c2ccc(OC(C(=O)O)c3ccccc3)c3ccccc23)cc1 (configuration not stated)
IC50 (Keap1/Nrf2): 2690 nM

O=C(O)CN(c1ccc(OC(C(=O)O)c2ccccc2)c2ccccc12)S(=O)(=O)c1ccc(Br)cc1 (configuration not stated)
IC50 (Keap1/Nrf2): 2970 nM

O=C(O)CN(c1ccc(OC(C(=O)O)c2ccccc2)c2ccccc12)S(=O)(=O)c1ccccc1 (configuration not stated)
IC50 (Keap1/Nrf2): 17800 nM

Cc1ccc(S(=O)(=O)N(CC(=O)O)c2ccc(OC(C(=O)O)c3ccccc3)c3ccccc23)cc1 (configuration not stated)
IC50 (Keap1/Nrf2): 2690 nM

COc1ccc(C(Oc2ccc(N(CC(=O)O)S(=O)(=O)c3c(C)cc(C)cc3C)c3ccccc23)C(=O)O)cc1 (configuration not stated)
inhibition (RAW264.7 [1]): Dose-dependent effect
Activity (RAW264.7 [2]): Active
Activity (RAW264.7 [3]): Active
Activity (RAW264.7 [4]): Active
Activity (RAW264.7 [5]): Dose-dependent effect
half-life at […] [6]: 10.5 h
CLint at […] [7]: 1.57 µL/min/mg
CLhep predicted at […] [8]: 2.69 mL/min/kg
IC50 (Cytochrome P450 1A2): > 10000 nM
IC50 (Cytochrome P450 2C9): > 10000 nM
IC50 (Cytochrome P450 2C19): > 10000 nM
IC50 (Cytochrome P450 2D6): > 10000 nM
IC50 (Cytochrome P450 3A4): > 10000 nM
AUC(0-t) [9]: 2550 ng·h/mL
AUC [10]: 2649 ng·h/mL
t1/2 [11]: 1.72 h
Cmax [12]: 15100 ng/mL
Vz/F [13]: 0.953 L/kg
Activity (Mus musculus [14]): Dose-dependent effect
Activity (Mus musculus [15]): Dose-dependent effect
Activity (Mus musculus [16]): Dose-dependent effect
Activity (Mus musculus [17]): Dose-dependent effect

O=C(O)CN(c1ccc(OC(C(=O)O)c2ccccc2)c2ccccc12)S(=O)(=O)c1ccc(OC(F)(F)F)cc1 (configuration not stated)
IC50 (Keap1/Nrf2): 5840 nM

C[C@@H]1C[C@H]2[C@@H]3CCC4=CC(=O)C=C[C@]4(C)[C@@]3(F)[C@@H](O)C[C@]2(C)[C@@]1(O)C(=O)CO
Activity (Mus musculus [18]): Active
Activity (Mus musculus [19]): Active
Activity (Mus musculus [20]): Active
Activity (Mus musculus [21]): Active

O=C(O)CN(c1ccc(OC(C(=O)O)c2ccccc2)c2ccccc12)S(=O)(=O)c1cccc2ccccc12 (configuration not stated)
IC50 (Keap1/Nrf2): 780 nM

CCOc1ccc(C(Oc2ccc(N(CC(=O)O)S(=O)(=O)c3c(C)cc(C)cc3C)c3ccccc23)C(=O)O)cc1 (configuration not stated)
IC50 (Keap1/Nrf2): 150 nM

Cc1cc(C)c(S(=O)(=O)N(CC(=O)O)c2ccc(OC(C(=O)O)c3ccc(C(F)(F)F)cc3)c3ccccc23)c(C)c1 (configuration not stated)
IC50 (Keap1/Nrf2): 1190 nM
